Laboratory results: ChEMBL document CHEMBL3272208, “(Vinylaryloxy)acetic acids. A new class of diuretic agents. 3. ((2-Nitro-1-alkenyl)aryloxy)acetic acids” (1976)

Tests used:
[1] = tested on: Canis familiaris; test: Diuretic activity in mongrel dog assessed as volume of excreted urine at 10 mg/kg, iv measured between 15 to 45 mins after dosage (reference value: 1 to 4 ml/min); format: functional, Canis lupus familiaris
Outline: (§1)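 Compounds were given iv to dogs as Na salts in H2O. […] The baseline is the mean of two 15-min periods before dosing. The response is the mean of two consecutive 15-min periods of maximal Na+ excretion, usually 15–45 min post-dose. Na+, K+ and Cl- are in μequiv/min and urine volume in ml/min, reported as control/drug.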

[2] = tested on: Canis familiaris; test: Diuretic activity in mongrel dog assessed as sodium level in excreted urine at 1 mg/kg, po measured for 6 hrs (reference value: 2 mequivalents); format: functional, Canis lupus familiaris
[3] = tested on: Canis familiaris; test: Diuretic activity in mongrel dog assessed as chloride level in excreted urine at 10 mg/kg, iv measured between 15 to 45 mins after dosage (reference value: 3 to 64 uequiv/min); format: functional, Canis lupus familiaris
Outline: (§2)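 Compounds were given iv to dogs as Na salts in H2O. The baseline is the mean of two 15-min periods before dosing. The response is the mean of two consecutive 15-min periods of maximal Na+ excretion, usually 15–45 min post-dose. Na+, K+ and Cl- are in μequiv/min and urine volume in ml/min, reported as control/drug.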

[4] = tested on: Canis familiaris; test: Diuretic activity in mongrel dog assessed as chloride level in excreted urine at 1 mg/kg, po measured for 6 hrs (reference value: 2 mequivalents); format: functional, Canis lupus familiaris
[5] = tested on: Canis familiaris; test: Diuretic activity in mongrel dog assessed as sodium level in excreted urine at 3 mg/kg, po measured for 6 hrs (reference value: 2 mequivalents); format: functional, Canis lupus familiaris
[6] = tested on: Canis familiaris; test: Diuretic activity in mongrel dog assessed as potassium level in excreted urine at 3 mg/kg, po measured for 6 hrs (reference value: 1 mequivalents); format: functional, Canis lupus familiaris
[7] = tested on: Canis familiaris; test: Diuretic activity in mongrel dog assessed as chloride level in excreted urine at 3 mg/kg, po measured for 6 hrs (reference value: 2 mequivalents); format: functional, Canis lupus familiaris
[8] = tested on: Canis familiaris; test: Diuretic activity in mongrel dog assessed as potassium level in excreted urine at 1 mg/kg, po measured for 6 hrs (reference value: 1 mequivalents); format: functional, Canis lupus familiaris
[9] = tested on: Canis familiaris; test: Diuretic activity in mongrel dog assessed as chloride level in excreted urine at 1 mg/kg, iv measured between 15 to 45 mins after dosage (reference value: 1 to 70 uequiv/min); format: functional, Canis lupus familiaris; outline: as §2
[10] = tested on: Canis familiaris; test: Diuretic activity in mongrel dog assessed as potassium level in excreted urine at 1 mg/kg, iv measured between 15 to 45 mins after dosage (reference value: 6 to 47 uequiv/min); format: functional, Canis lupus familiaris; outline: as §1
[11] = tested on: Canis familiaris; test: Diuretic activity in mongrel dog assessed as sodium level in excreted urine at 1 mg/kg, iv measured […] after dosage (reference value: 3 to 95 uequiv/min); format: functional, Canis lupus familiaris; outline: as §2
[12] = tested on: Canis familiaris; test: Diuretic activity in mongrel dog assessed as potassium level in excreted urine at 10 mg/kg, iv measured between 15 to 45 mins after dosage (reference value: 7 to 63 uequiv/min); format: functional, Canis lupus familiaris; outline: as §1
[13] = tested on: Canis familiaris; test: Diuretic activity in mongrel dog assessed as sodium level in excreted urine at 10 mg/kg, iv measured […] after dosage (reference value: 5 to 66 uequiv/min); format: functional, Canis lupus familiaris; outline: as §1
[14] = tested on: Canis familiaris; test: Diuretic activity in mongrel dog assessed as volume of excreted urine at 1 mg/kg, iv measured between 15 to 45 mins after dosage (reference value: 1 to 4 ml/min); format: functional, Canis lupus familiaris; outline: as §1
[15] = tested on: Canis familiaris; test: Diuretic activity in mongrel dog assessed as potassium level in excreted urine at 0.4 mg/kg, po measured for 6 hrs (reference value: 1 mequivalents); format: functional, Canis lupus familiaris
[16] = tested on: Canis familiaris; test: Diuretic activity in mongrel dog assessed as volume of excreted urine at 1 mg/kg, po measured for 6 hrs (RVb = 180 ml)
[17] = tested on: Canis familiaris; test: Diuretic activity in mongrel dog assessed as potassium level in excreted urine at 0.1 mg/kg, iv measured between 15 to 45 mins after dosage (reference value: 14 uequiv/min); format: functional, Canis lupus familiaris; outline: as §1
[18] = tested on: Canis familiaris; test: Diuretic activity in mongrel dog assessed as chloride level in excreted urine at 0.1 mg/kg, iv measured between 15 to 45 mins after dosage (reference value: 14 uequiv/min); format: functional, Canis lupus familiaris; outline: as §1
[19] = tested on: Canis familiaris; test: Diuretic activity in mongrel dog assessed as volume of excreted urine at 0.4 mg/kg, po measured for 6 hrs (RVb = 180 ml)
[20] = tested on: Canis familiaris; test: Diuretic activity in mongrel dog assessed as sodium level in excreted urine at 0.1 mg/kg, iv measured […] after dosage (reference value: 36 uequiv/min); format: functional, Canis lupus familiaris; outline: as §1
[21] = tested on: Canis familiaris; test: Diuretic activity in mongrel dog assessed as volume of excreted urine at 0.1 mg/kg, iv measured between 15 to 45 mins after dosage (reference value: 1 ml/min); format: functional, Canis lupus familiaris; outline: as §1
[22] = tested on: Canis familiaris; test: Diuretic activity in mongrel dog assessed as chloride level in excreted urine at 2 mg/kg, po measured for 6 hrs (reference value: 2 mequivalents); format: functional, Canis lupus familiaris
[23] = tested on: Canis familiaris; test: Diuretic activity in mongrel dog assessed as volume of excreted urine at 2 mg/kg, po measured for 6 hrs (RVb = 180 ml)
[24] = tested on: Canis familiaris; test: Diuretic activity in mongrel dog assessed as potassium level in excreted urine at 2 mg/kg, po measured for 6 hrs (reference value: 1 mequivalents); format: functional, Canis lupus familiaris
[25] = tested on: Canis familiaris; test: Diuretic activity in mongrel dog assessed as sodium level in excreted urine at 2 mg/kg, po measured for 6 hrs (reference value: 2 mequivalents); format: functional, Canis lupus familiaris

C=C(CC)C(=O)c1ccc(OCC(=O)O)c(Cl)c1Cl [ETHACRYNIC ACID]
Activity [1]: 22 mL/min | Activity [2]: 21 milliequivalent | Activity [3]: 3324 uEq/min | Activity [4]: 26 milliequivalent | Activity [5]: 37 milliequivalent | Activity [6]: 7 milliequivalent | Activity [7]: 42 milliequivalent | Activity [8]: 5 milliequivalent | Activity [9]: 244 uEq/min | Activity [10]: 52 uEq/min | Activity [11]: 188 uEq/min | Activity [12]: 194 uEq/min | Activity [13]: 2989 uEq/min | Activity [14]: 6 mL/min

CC(=O)C(=Cc1ccc(OCC(=O)O)c(Cl)c1Cl)C(C)=O
Activity [2]: 30 milliequivalent | Activity [15]: 6 milliequivalent | Activity [16]: 492 mL | Activity [17]: 187 uEq/min | Activity [18]: 1100 uEq/min | Activity [19]: 762 mL | Activity [8]: 7 milliequivalent | Activity [10]: 104 uEq/min | Activity [20]: 984 uEq/min | Activity [21]: 9 mL/min | Activity [14]: 11 mL/min

C/C(=C\c1ccc(OCC(N)=O)c(Cl)c1Cl)[N+](=O)[O-]
Activity [22]: 39 milliequivalent | Activity [23]: 485 mL | Activity [24]: 8 milliequivalent | Activity [25]: 25 milliequivalent
